Shown are actives, neighbours in structure and some others; about 3.7% of the full set was active somewhere.
ERAP1 inh: ERAP1 (human) enzyme inhibition; inhibition, % at 10.7 µM; recombinant ERAP1, Leu-AMC fluorescence, 60 min; Q9NZ08; 340,000 compounds, 0.15% hits;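 active = mean replicate inhibition of at least 30%, or all replicates individually reaching that 30% level; inactive = mean below 30% and not every replicate reaching it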;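 also: 0% = neutral control wells and 100% = L-leucinethiol positive control wells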
E-sel inducer: induces E-selectin expression in human endothelial cells; activation, % at 7.58 µM; 260,000 compounds, 0.37% hits; AID 686992; P16581; HUVEC E-selectin immunofluorescence imaging; normalized: neutral wells 0, TNF-alpha wells 100;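 active = mean E-selectin-positive cell signal at least 10% of the positive control, reached in at least 60% of replicates, without over 20% cell loss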
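Material: HUVEC primary endothelial cells; Amount: 3,000 cells per well; Dosing: single concentration; Medium: EGM-2 growth medium on 0.1% gelatin-coated wells; Read-out basis: percent E-selectin-positive cells; Signal: immunofluorescence imaging; Control set: TNF-alpha, DMSO.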
FGF22 binding: binders of recombinant human FGF22 by thermal shift; Q9HCT0; SYPRO orange fluorescence; percent of sucrose octasulfate shift, DMSO zero; activity (Tm shift, normalised), % at 9.99 µM; 340,000 compounds, 1.5% hits; AID 651658;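 active = mean Tm shift, scaled 0 neutral to 100 positive control, at about 1.3% or above, every replicate too, limit read from the data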
DENV2 CPE: protects cells from dengue virus 2 cytopathic effect. DENV2-infected cells, cytopathic effect rescue, plate reader. CPE inhibition, % at 9.99 µM. 350,000 compounds, 1.7% hits; in the data active = CPE inhibition above about 20%, passing the limit was not always enough; tested in BHK-21 cells;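 also: 0% = median of neutral control wells and 100% = median of positive control wells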
F508del corr: correctors of CFTR F508del function in bronchial epithelial cells | CFBE cells, YFP halide quenching; stimulated with forskolin plus potentiator P3; % fluorescence drop versus neutral controls | activity (quench increase), % at 7.58 µM | 350,000 compounds, 0.36% hits | AID 720511;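 active = mean added fluorescence quench of at least 8% versus neutral control, with both replicates also reaching 8%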;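 also: cells transiently co-express mutant CFTR-F508del with the halide-sensitive YFP; corrector assay measuring rescue of mutant channel to the surface after 24 h compound exposure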
* = called active by the depositor.

Screening Nc1ccccc1C#Cc1ccccc1 returned ERAP1 inh -4, E-sel inducer 0, FGF22 binding 0, DENV2 CPE 110* and F508del corr 1.
`COc1ccc2c3c(n(C)c2c1)[C@H](CO)N(C(=O)NC1CCCC1)CC31CCN(C)CC1` gave ERAP1 inh 10, E-sel inducer 0, FGF22 binding 0, DENV2 CPE -6 and F508del corr 0.
For C/C=C/c1ccc2c(c1)O[C@H](CN(C)C(=O)NCCC)[C@@H](C)CN([C@H](C)CO)S2(=O)=O the results were ERAP1 inh 4, E-sel inducer 1, FGF22 binding 0, DENV2 CPE -4 and F508del corr -1.
CN1[C@@H]2c3ccc(C4=CCCCC4)c(=O)n3C[C@@H]2[C@@H](CO)[C@@H]1C(=O)NCc1ccccc1 was read as ERAP1 inh -1, E-sel inducer 0, FGF22 binding 0, DENV2 CPE inconclusive and F508del corr 3.
Screening COc1ccc(/C=N/NC(=O)CNS(=O)(=O)c2ccc(C)cc2)cc1 returned ERAP1 inh 2, E-sel inducer 0, FGF22 binding 42, DENV2 CPE -2 and F508del corr 2.
`COCC(=O)N1CC(=O)N2[C@H](CO)[C@H](c3ccc(C#Cc4cccc(OC)c4)cc3)[C@H]2C1` gave ERAP1 inh 2, E-sel inducer 2, DENV2 CPE 2 and F508del corr 0.
`COc1ccc(/C=C/C2=CCN(Cc3ccc(OC)cc3)CC2)cc1` gave ERAP1 inh 0, FGF22 binding 43* and DENV2 CPE 3.
For COCc1cn(CC[C@@H]2CC[C@H](NC(=O)Cc3cccnc3)[C@H](CO)O2)nn1 the results were ERAP1 inh 1, E-sel inducer 0, FGF22 binding 0, DENV2 CPE 2 and F508del corr 2.
Screening O=C(Nc1ccccc1)Nc1sccc1-c1nc2ccccc2s1 returned ERAP1 inh 0, FGF22 binding 0, DENV2 CPE -10 and F508del corr -3.
O=C(N/C(=C/c1cccnc1)C(=O)N1CCOCC1)c1ccccc1 was read as ERAP1 inh -5, E-sel inducer 0, FGF22 binding 43*, DENV2 CPE -2 and F508del corr 3.
`C[C@@H]1CN([C@@H](C)CO)C(=O)Cc2cc(NS(C)(=O)=O)ccc2O[C@@H]1CN(C)C(=O)Nc1ccccc1` gave ERAP1 inh 0, E-sel inducer 8, FGF22 binding 0, DENV2 CPE -1 and F508del corr 1.
For C[C@H](NC(=O)C[C@@H]1CC[C@H](NC(=O)Nc2ccc3c(c2)OCO3)[C@@H](CO)O1)c1ccccc1 the results were ERAP1 inh 0, E-sel inducer -1, FGF22 binding 0, DENV2 CPE -3 and F508del corr -1.
`Cc1ccc(S(=O)(=O)Nc2ccc3c(c2)C(=O)N([C@@H](C)CO)C[C@H](C)[C@H](CN(C)C(=O)NC(C)C)O3)cc1` gave ERAP1 inh 1, E-sel inducer 0, FGF22 binding 0, DENV2 CPE 32* and F508del corr 3.
O=C1N/C(=N/O)S/C1=C/c1cccc([N+](=O)[O-])c1 was read as ERAP1 inh -1, FGF22 binding 44* and F508del corr -1.
Screening N/C(=N/O)c1ccccc1N1CCC(Cc2ccccc2)CC1 returned ERAP1 inh 2, FGF22 binding 44*, DENV2 CPE 1 and F508del corr 1.
For CCCN1[C@@H]2c3ccc(-c4cccnc4)c(=O)n3C[C@H]1[C@H](CO)[C@H]2C(=O)NC1CCCC1 the results were E-sel inducer 0, DENV2 CPE 6 and F508del corr -3.
Cn1cnc(S(=O)(=O)N2CC[C@@H]3[C@@H](CO)Nc4ccc(-c5ccc(F)cc5)cc4[C@@H]32)c1 was read as ERAP1 inh 1, E-sel inducer 0, FGF22 binding 1, DENV2 CPE 20 and F508del corr 2.
Screening O=C(CN1CCCCC1)Nc1ccc(S(=O)(=O)c2ccc(NC(=O)CN3CCCCC3)cc2)cc1 returned ERAP1 inh -4, E-sel inducer 0, FGF22 binding 44*, DENV2 CPE 2 and F508del corr 0.
Screening CCOC(=O)c1cc(=O)nc(N)s1 returned ERAP1 inh 0, E-sel inducer 0, FGF22 binding 43*, DENV2 CPE 9 and F508del corr 0.
